This passage reports activation results from PubChem BioAssay AID624038 (The Scripps Research Institute Molecular Screening Center, 2012).

Several values for one entry are separate records, joined by “and”; a condition that tells them apart may be missing. Identical values can stand only once. About 1,100 (0.31%) of roughly 360,000 compounds were called active.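 Rule for the calls: active = activation above the run cutoff, the mean activation of all test compounds plus 3 SD (cut at about 18% in these data); inactive = the rest.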 The entries come from a sample that favours actives as a whole. Where a structure was tested more than once in an assay, its records may differ in their call.

In this assay the target is Muscarinic acetylcholine receptor M5 (Homo sapiens) (UniProt P08912). In words: human M5 muscarinic receptor positive allosteric modulators, primary screen, CHO-K1 cells, Fluo-8 calcium fluorescence (AID 624038). To be noted: CHO-K1 hM5, Fluo-8 calcium, ACh EC20 PAM; at 3 µM; stronger effect = higher value; 0% = ACh EC20, 100% = ACh EC100. The method, boiled down: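 Measured by: Fluo-8 calcium fluorescence; material: human M5 receptor in CHO-K1 cells; schedule: Post-acetylcholine fluorescence recording 140 s; benchmarks: low control EC20 acetylcholine (0%), high control EC100 acetylcholine (100%); read-out: Max/basal fluorescence ratio as % of EC20–EC100 ACh window; compound: single dose, 3 µM nominal final test concentration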
Muscarinic acetylcholine receptor M5 (Homo sapiens), sequence (P08912 whole entry, looked up): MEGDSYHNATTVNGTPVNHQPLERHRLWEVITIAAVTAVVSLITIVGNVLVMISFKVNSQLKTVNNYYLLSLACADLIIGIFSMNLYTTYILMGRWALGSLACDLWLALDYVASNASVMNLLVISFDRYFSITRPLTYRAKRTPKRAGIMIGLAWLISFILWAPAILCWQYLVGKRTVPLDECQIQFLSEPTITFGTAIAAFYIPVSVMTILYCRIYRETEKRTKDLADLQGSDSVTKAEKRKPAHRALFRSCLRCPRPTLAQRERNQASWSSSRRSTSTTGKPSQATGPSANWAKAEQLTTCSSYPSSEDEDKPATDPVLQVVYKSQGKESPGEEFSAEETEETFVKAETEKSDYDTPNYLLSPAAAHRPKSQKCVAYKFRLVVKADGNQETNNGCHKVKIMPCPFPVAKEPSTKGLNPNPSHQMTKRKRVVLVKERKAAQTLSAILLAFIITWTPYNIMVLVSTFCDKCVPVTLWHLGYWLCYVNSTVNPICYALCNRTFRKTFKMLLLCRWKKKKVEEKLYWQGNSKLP
Consider `COc1ccccc1C(=O)NC(=S)Nc1ccc(N2CCOCC2)cc1`, for which the activation was 4.29% (inactive). `Cc1ccc(S(=O)(=O)N(Cc2ccccc2)c2ccccn2)cc1[N+](=O)[O-]`: the activation was -10.1% (inactive).

As to `Cc1cc(C)c2nc(N(CCN(C)C)C(=O)/C=C/c3cccs3)sc2c1`, the activation was 18.8% (active). As to `Cc1cc(C)nc(-n2nc(C)cc2NC(=O)c2ccc(F)cc2F)n1`, the activation is 3.36% (inactive). To `COCCCNC(=O)C1CC(=O)N(c2ccc(C)cc2)C1` (centres undefined) belongs -2.16% (inactive); to `CCCn1c(O)c(CN2CCCC(C)C2)c(C)c(C#N)c1=O` (centres undefined), -2.92% (inactive); to `CCN(C(=O)CSc1nnc(-c2ccncc2)o1)c1ccccc1`, -1.49% (inactive). Turning to `COc1ccc2c(c1OC)C(=O)OC2Nc1nc(-c2ccccc2)cs1` (centres undefined), the activation was 4.62% (inactive). The figure for `COc1cccc(OC)c1C(=O)Nc1ccc(N2CCCCC2)cc1` is 20.9% (active). Consider `Cc1cccc(OCC(=O)OCC(=O)Nc2ccc(Cl)cn2)c1`, for which the activation is 5.11% (inactive).

As to `CN1C2CCC1CC(NC(=O)c1ccc([N+](=O)[O-])cc1)C2` (centres undefined), the activation was 0.81% (inactive). The figure for `CCCc1nc(-c2cc3cc(C)ccc3[nH]c2=O)no1` is 25% (active); for `CCOC(=O)C1CCN(Cc2ccc(-c3ccccc3)cc2)CC1` it is -6.76% (inactive). In the case of `CC(C)C(=O)N1CCN(CCN=CC2=C(O)CC(c3ccco3)CC2=O)CC1` (centres undefined), the activation is 18.8% (active) and 2.37% (inactive). To `CCN1CCN(C(=O)C2CCCN(S(=O)(=O)c3ccc(OC)c(OC)c3)C2)CC1` (centres undefined) belongs -3.07% (inactive); to `C[C@@H]1CC[C@]2(O[C@@H](CCO)C[C@H](O)[C@H]2O)O1`, 3.31% (inactive). For `COc1ccc(NC(=O)CNC(=O)Cn2ccc3ccccc3c2=O)c(OC)c1`, the activation was 0.07% (inactive). In the case of `COC(=O)Cc1nc2c(N)nc(N)nc2[nH]c1=O`, the activation is 5.33% (inactive). Turning to `CCOc1ccc(NC(=O)CN(C)C(=O)CCSc2ccc(F)cc2)cc1OCC`, the activation was -1.87% (inactive). The figure for `CCc1nnc(NS(=O)(=O)c2ccc(NC(=S)NC(=O)/C=C/c3cccs3)cc2)s1` is 2.07% (inactive); for `Cc1cc(C)c(OCCN2CC(C)OC(C)C2)c(Br)c1` (centres undefined) it is 23.1% (active). Consider `CCCCCCCCCCCCN1C(=O)CSC1c1cccnc1` (centres undefined), for which the activation was 22.7% (active). The figure for `COc1cc(CNCc2ccc3c(c2)OCO3)c([N+](=O)[O-])cc1OC` is -5.12% (inactive); for `CC(C)(C)C1CCC(OC(=O)CCC(=O)Nc2ccccc2)CC1` (centres undefined) it is -2.13% (inactive). The figure for `COCCCNCC(=O)Nc1sc(C)c(C)c1C(=O)OC` is 12.8% (inactive); for `COc1ccc(CCNS(=O)(=O)c2ccc(C(=O)NCc3ccco3)cc2)cc1OC` it is 1.67% (inactive).

For the compound `COc1ccccc1NC(=O)c1c(Br)cnn1C`, the activation was 0.59% (inactive). Regarding `Cc1ccc(-c2cccc([C@H]3[C@@H]4C=CC[C@@H](C)[C@@H]4C(=O)N3Cc3ccccc3)c2)cc1`, the activation is -3.69% (inactive). The figure for `Cc1cccn2c(=O)c3cc(C(=O)NCCN4CCOCC4)c(=N)n(Cc4cccnc4)c3nc12` is 28.1% (active); for `Cc1ccc2nc3c(cc(C(=O)NCCc4ccccc4)c(=N)n3CC3CCCO3)c(=O)n2c1` (centres undefined) it is 2.81% (inactive). In the case of `CCOc1ccc(OCc2cccc(C(=O)N(CC)CC)c2)cc1`, the activation was -1.6% (inactive). In the case of `Cc1ccc(S(=O)(=O)NNC(=O)/C=C/c2cccc(F)c2)cc1`, the activation is -0.46% (inactive). In the case of `Cc1nn(Cc2ccc(F)cc2)c(C)c1NC(=O)c1noc2c1CCc1ccccc1-2`, the activation was -7.62% (inactive). Consider `O=C(/C=C/c1c(Cl)cccc1Cl)NCc1ccccc1`, for which the activation is 0.05% (inactive).

Regarding `CCOC(=O)C1CCCN(C(=O)c2ccc(N(C)C)cc2)CC1` (centres undefined), the activation was -2.3% (inactive).

With `CCC(C)(C)n1nnnc1C(c1ccc(OC)c(OC)c1)N1CCN(C(=O)c2ccco2)CC1` (centres undefined), the activation is 4.04% (inactive).

Regarding `Cc1ccc(-c2nnc(CN3CCN(C)CC3)o2)cc1`, the activation is 5.27% (inactive). The figure for `O=C(CN1C(=O)NC(Cc2ccccc2)(Cc2ccccc2)C1=O)NCC1CCCCC1` is -4.45% (inactive). For `NC(=O)C1=C[C@@H](c2ccc3c(c2)OCO3)C[C@@H](OCCCCO)O1`, the activation was -3.38% (inactive). With `COc1ccc(Br)cc1CN1CCN(C(=O)c2cccc(OC)c2OC)CC1`, the activation is 2.23% (inactive). `O=C(COC(=O)CNC(=O)c1ccccc1F)NCC(F)(F)F`: the activation is 16.4% (inactive).

Turning to `CCCNC(=O)COc1coc(CN2CCN(Cc3ccccc3)CC2)cc1=O`, the activation was -3.51% (inactive). Turning to `Cc1ncn(C23CC4CC(CC(O)(C4)C2)C3)n1`, the activation is 19.2% (active). Turning to `O=C(CNC(=O)c1ccccc1F)c1ccc(Br)cc1`, the activation was 1.83% (inactive).
